# Shown are actives, neighbours in structure and some others; about 1.8% of the full set was active somewhere.
# DDE Tn7 FP inh: inhibitors of Tn7 peptide binding to human fibrin DD(E) | 370,000 compounds, 0.13% hits | AID 720508 | inhibition, % at 8.3 µM | FP displacement of FITC-Tn7 peptide from fibrin DD(E); 0% = median of compound wells per plate;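 active = inhibition above the mean of compounds falling within the control limits plus 3 SD of them, cut at about 14% in these data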;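 also: 0% = plate median of compound wells and 100% = 10 µM Aha-Tn7 peptide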
#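 Assay system: Fibrin-DD(E) protein isolated from polymerized human fibrin clots; read-out basis: percent inhibition; medium: Tris/NaCl/CaCl2 buffer, pH 7.8; signal: FP measurement; incubation: 10 min plus 3 h, room temperature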
# HTRA1 inhibitor: HTRA1 (human) protease inhibition; 340,000 compounds, 0.5% hits; Q92743; inhibition, % at 5.96 µM; recombinant HTRA1, FP-rhodamine activity-based probe, fluorescence polarization; in the data active = inhibition above about 36%;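 also: 0% = enzyme with DMSO and 100% = wells lacking enzyme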
# Target sequence (Q92743 whole entry, looked up): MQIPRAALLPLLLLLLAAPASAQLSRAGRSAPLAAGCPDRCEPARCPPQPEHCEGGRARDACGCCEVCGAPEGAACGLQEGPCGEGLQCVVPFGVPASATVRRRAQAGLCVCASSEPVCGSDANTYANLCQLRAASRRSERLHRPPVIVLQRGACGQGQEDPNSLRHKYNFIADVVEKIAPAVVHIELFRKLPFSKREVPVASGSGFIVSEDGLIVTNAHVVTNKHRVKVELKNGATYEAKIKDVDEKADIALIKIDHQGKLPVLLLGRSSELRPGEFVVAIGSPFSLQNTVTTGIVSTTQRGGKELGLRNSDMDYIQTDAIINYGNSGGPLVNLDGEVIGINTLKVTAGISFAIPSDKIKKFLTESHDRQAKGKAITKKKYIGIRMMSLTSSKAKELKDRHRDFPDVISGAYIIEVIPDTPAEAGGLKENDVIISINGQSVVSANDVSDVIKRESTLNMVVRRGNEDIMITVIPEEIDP
# mABHD4 FP: ABHD4 (mouse) inhibition, primary FP screen; inhibition, % at 8.92 µM; AID 720543; 370,000 compounds, 0.54% hits; purified mABHD4, FP-Rh probe fluorescence polarization; Q8VD66;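 active = inhibition exceeding the mean over every tested compound plus 3 SD, cut at about 30% in these data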;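 also: 0% = plate median of compound wells and 100% = S159A mutant with DMSO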
#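 Material: mouse ABHD4 enzyme, wild type; Benchmarks: S159A mutant high control, sample median low control; Buffer or medium: HEPES pH 7.0, NaCl, Pluronic buffer; Signal: fluorescence polarization; Read-out: percent inhibition of probe binding, normalized to plate controls; Timing: pre-incubation 45 min, probe exposure 60 min, at 25 °C; Dosing: 8.92 µM, single dose.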
# TCR-CD3 inh: inhibitors of human TCR-CD3 interaction. TAMRA-labeled TCR probe fluorescence, biochemical. inhibition, % at 9.4 µM. 360,000 compounds, 0.37% hits. AID 651800;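 also: recombinant mutant TCR 2C K166C tagged with TAMRA read by polarization; 0% = receptor in buffer alone and 100% = receptor with positive control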
# DDE Tn6 FP inh: DD(E)-Tn6 binding inhibition, primary FP screen; P02675; Fibrin DD(E) TRITC-Tn6 fluorescence polarization displacement; inhibition, % at 8.3 µM; 370,000 compounds, 0.21% hits;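 active = inhibition above a per-campaign cutoff: mean of compounds within control limits plus 3 SD, cut at about 15% in these data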;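 also: 0% = median of all compound wells on the plate and 100% = blocking peptide control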
# SIAE inh: human SIAE inhibition, primary screen. inhibition, % at 9.66 µM. SIAE FP-Rh probe binding, fluorescence polarization. 370,000 compounds, 0.69% hits. AID 1053197. Q9HAT2;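 active = inhibition above a cutoff: mean of compounds within the control limits plus 3 SD of those, cut at about 17% in these data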;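 also: 0% = plate median of compound wells and 100% = probe without SIAE protein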
# BSA TAMRA ctr: interferes with TAMRA-BSA probe, flagging TCR-CD3 hits; shares compounds with TCR-CD3 inh; TAMRA-labeled BSA probe fluorescence counterscreen; inhibition, % at 9.4 µM; 1,200 compounds, 10% hits; in the data active = inhibition above about 23%;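 also: 0% = buffer low control and 100% = reference high control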
# TCR-CD3 conf: confirmation of human TCR-CD3 interaction inhibitors | shares compounds with TCR-CD3 inh | TAMRA-labeled TCR probe fluorescence binding assay | inhibition, % at 9.4 µM | 1,200 compounds, 48% hits
# An asterisk follows results filed as active; / = no result shown. Rule as the data show it, unless noted: active = inhibition above about 19%; inactive = the rest.
SMILES,DDE Tn7 FP inh,HTRA1 inhibitor,mABHD4 FP,TCR-CD3 inh,DDE Tn6 FP inh,SIAE inh,BSA TAMRA ctr,TCR-CD3 conf
COc1ccc(C(=O)NNC(=S)NC(=O)c2cccc([N+](=O)[O-])c2)cc1,2.7,12.7,12.7,20.6*,3.8,11.9,-5.1,28.5*
Cn1c(=O)n(C)c2cc(/C=N/N=C3/NC(=O)C(CC(=O)O)S3)ccc21 (configuration not stated),-0.6,-2.4,4.2,41.4*,-3.9,-1.8,1.8,21.5*
CCOc1ccc(-n2c(O)c(/C=N/NC(=O)C3COc4ccccc4O3)c3ccccc3c2=O)cc1 (configuration not stated),1.7,14.4,19.6,20.3*,-5.6,2.4,0.3,36.5*
C[C@@H]1CN([C@H](C)CO)C(=O)c2cc(NC(=O)Nc3ccc(C(F)(F)F)cc3)ccc2O[C@H]1CN(C)Cc1ccc(Cl)c(Cl)c1,-0.9,-47.4,-14.5,27.2*,-1.9,-11.5,23.6*,45.7*
C=CCNC(=S)NNC(=O)c1cccn(Cc2ccc(Cl)cc2Cl)c1=O,-4.8,10.0,14.8,19.8*,-2.1,4.8,-9.4,14.4
CC(=O)Nc1ccc(N2C(C(C)=O)=NN(c3ccccc3)C2c2cccs2)cc1 (configuration not stated),-2.7,-1.5,-1.8,-1.4,1.9,9.9,/,/
CCOC(=O)c1c(-c2ccccc2)csc1NC(=O)CCN1C(=O)c2ccccc2C1=O,-2.5,-3.0,0.5,3.2,5.6,3.8,/,/
CC(=O)c1cc(-c2ccc(F)cc2)n(CCC(=O)NC(C)(C)C)c1C,-0.4,-2.7,2.7,20.3*,-6.2,1.4,1.8,-1.8
CC(=O)c1c(C)[nH]c(C(=O)OCc2nnc(-c3ccc([N+](=O)[O-])cc3)o2)c1C,-5.3,8.0,18.1,26.5*,-0.1,10.2,1.8,9.1
COC(=O)[C@]12C[C@H](CC(=O)NCCCCc3ccccc3)C(=O)N(Cc3ccco3)C1=C[C@H](C(C)(C)C)O[C@@H]2C,-4.9,/,-8.0,/,4.2,-4.8,/,/
O=C(Cn1[nH]c(=O)c2ccccc2c1=O)OCC(=O)c1ccc(F)cc1,5.4,3.7,5.4,-1.3,0.1,0.3,/,/
Cc1ccc(C(=O)O)cc1-c1ccc(/C=C2\SC(=O)N(CC(=O)Nc3ccccc3)C2=O)o1,-0.6,-22.7,11.7,8.0,3.9,-26.8,/,/
Nc1c(/C=C2/C=CC(=O)C(O)=C2)c(=O)nc2sc(CC(=O)N3CCCCC3)nn12,-10.2,14.2,4.6,26.2*,-1.3,1.4,-19.3,41.8*
C=CCNC(=S)NNC(=O)c1cccc2ccccc12,-3.0,-2.3,-1.0,3.6,-0.9,10.5,/,/
CCCCCc1ccc(OCCCC[n+]2ccccc2)c(CCCCC)c1,/,20.5,/,/,/,/,/,/
COc1ccccc1NS(=O)(=O)c1cc(NC(=O)c2ccc(Cl)nc2)ccc1Cl,-1.9,-76.1,-77.2,23.2*,-9.0,-139.8,10.8,16.3
CC1CCc2c(C(=O)OCC(=O)Nc3cccc(S(=O)(=O)N4CCCCCC4)c3)csc2C1 (configuration not stated),-6.7,-24.9,-20.9,32.1*,-2.5,-4.8,3.1,6.6
O=C(CSc1nc2ccccc2s1)Nc1ccc2c(c1)oc1ccccc12,7.1,-15.1,-10.5,23.8*,4.2,6.6,0.1,3.3
NC(=Nc1cccc(F)c1)NC(=O)OCc1ccccc1,-0.8,/,-0.1,/,4.0,-4.5,/,/
CC(C)C(=O)NNC(=O)c1c(O)c2ccccc2[nH]c1=O,2.6,1.9,2.6,5.3,-1.6,4.9,/,/
O=C(Nc1ccc(F)c(Cl)c1)C1Cc2c(-c3ccc4c(c3)OCO4)ccnc2O1 (configuration not stated),-6.4,/,-6.2,29.3*,-4.1,-28.6,2.5,7.2
O=C(CSc1nnc2ccccn12)NNC(=O)c1cccc([N+](=O)[O-])c1,-0.6,4.4,10.8,79.7*,-5.9,-6.8,-2.6,3.9
Cc1cccc(/N=C/c2c(O)ccc3oc4c(c23)CCCC4)n1,/,10.7,/,/,/,/,/,/
COc1ccc(NC(=O)/C=C/c2ccccc2)cn1,-5.8,3.5,3.0,-5.7,-0.7,1.8,/,/
NC1=CC(=O)C(=O)c2ccccc21,-4.9,9.8,25.5,4.0,14.1,-4.7,/,/
SMILES,DDE Tn7 FP inh,HTRA1 inhibitor,mABHD4 FP,TCR-CD3 inh,DDE Tn6 FP inh,SIAE inh,BSA TAMRA ctr,TCR-CD3 conf
COc1ccc(NC(=O)c2cc(-c3cccs3)on2)c(OC)c1,-2.3,-2.0,1.6,-6.9,-4.5,0.7,/,/
C=CCN1C(C(=O)OC)CN(Cc2cn(Cc3ccc(F)cc3)nn2)CCS1(=O)=O (configuration not stated),-2.5,/,1.9,/,-4.6,0.3,/,/
NC(=O)c1ccc(NC(=O)COC(=O)c2c3c(nc4ccccc24)/C(=C\c2cccs2)CCC3)cc1,1.7,-41.9,-44.7,19.7*,5.0,-70.6,-8.7,-3.5
c1ccc(-c2cccc(CNc3nc(-c4ccccn4)nnc3-c3ccccc3)c2)cc1,-18.8,/,3.8,/,-21.8,-8.6,/,/
CCC[C@H]1[C@@H](OC(=O)NC2CCCCC2)CC[C@@]23CCCN2C(=O)CCC[C@@H]13,-7.1,/,-4.9,/,9.4,1.8,/,/
CCn1c(SCC(=O)Nc2cccc3ccccc23)nnc1-c1cccs1,3.7,/,0.5,/,-1.1,-4.8,/,/
O=C(CC1SC(=O)NC1=O)Oc1ccc(/C=N/NC(=O)c2ccccc2O)cc1 (configuration not stated),-0.6,9.5,5.7,32.5*,-4.8,8.9,-15.3,11.5
Cc1ccc(NC(=O)COC(=O)c2csc3c2CCC(C)C3)cc1S(=O)(=O)N1CCCCC1 (configuration not stated),0.6,-54.2,-43.6,18.9*,-9.9,-70.1,5.4,3.0
COc1ccc(S[C@]2(C(=O)N(C)C)CC(=O)N(S(=O)(=O)c3ccc(F)cc3)[C@@H]2c2ccc(OC)cc2)cc1,-1.7,/,-2.8,/,9.4,-5.8,/,/
CN(CCCOC(=O)c1occ2ccccc12)C1CN(Cc2cn(Cc3ccccc3Cl)nn2)S(=O)(=O)C1 (configuration not stated),-0.4,/,9.6,/,2.1,3.3,/,/
Cc1onc(-c2ccccc2Cl)c1C(=O)Nc1ccccc1,12.8,-7.7,-7.3,-5.7,-1.6,1.2,/,/
CCc1ccc(N2CC(C(=O)OCc3nc4ccsc4c(=O)[nH]3)CC2=O)cc1 (configuration not stated),-5.2,12.2,3.3,27.3*,-0.1,-1.6,-11.4,12.2
NC(=O)c1ccc(-n2nnnc2SCC(=O)c2ccc(O)c(O)c2)cc1,5.2,28.8,22.7,28.4*,0.4,5.3,-10.1,38.9*
COc1ccc(S(=O)(=O)NC2CCN(C#N)CC2)cc1,2.2,/,0.6,/,0.3,-2.6,/,/
NC(=O)[C@@H]1CC2(CC(c3cccc(NC(=O)CC(c4ccccc4)c4ccccc4)c3)=NO2)CN1C(=O)COc1ccc(Cl)cc1 (some centres not stated),-6.5,-124.8,-72.6,31.9*,-5.2,-67.7,14.3,30.9*
CCn1c(CSc2nc3ccccc3[nH]2)nc2cc(C(=O)O)ccc21,-0.5,25.9,18.8,34.2*,6.8,14.0,56.8*,41.6*
